Hits are enriched below; roughly 2.9% of the tested compounds scored in any of these assays.
hiPSC survival – enhancers of human iPSC single-cell survival; hiPSC single-cell survival, ATPlite luminescence; 100% = ROCK inhibitor wells, 0% = DMSO; survival enhancement, % at 20 µM; 360,000 tested, 0.044% active; AID 602274; in the data active = survival enhancement above about 18%;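 also: cells exposed to compounds for 16 hours before the ATP read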
PG9 Ab binder – small molecules binding HIV-1 gp120 antibody PG9 | TR-FRET gp120-PG9 antibody binding | inhibition, % at 6.7 µM | 360,000 tested, 0.43% active | AID 624416; in the data active = inhibition above about 8.5%
T cruzi inh – blocks replication of Trypanosoma cruzi; T. cruzi beta-gal in NIH3T3, luminescence, 90 h; inhibition, % (test concentration not listed); 300,000 tested, 1.4% active;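 active = mean inhibition across valid replicates above about 55%, limit read from the data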;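 also: signal also drops with host cell toxicity which is not excluded here; 0% = plate median of DMSO wells and 100% = zero luminescence signal; higher percent means less beta-gal luminescence so fewer parasites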
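Incubation – ≥90 h infection period, 3 h prior cell attachment · System – NIH/3T3 fibroblasts plus reporter T. cruzi · Doses – compound pinned at 50 nL/well, DMSO · Read-out basis – percent inhibition of parasite-derived β-gal signal · Signal – luminescent β-galactosidase signal after 60 min lysis · Also added – 5000 T. cruzi trypomastigotes/well · Medium – Low-serum DMEM with 2% FBS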
TAG inh – triacylglycerol accumulation inhibition. H9c2 cells, Nile Red lipid (TAG) fluorescence; cells loaded with 200 µM oleic acid. inhibition, % at 12.5 µM. 230,000 tested, 0.66% active. AID 651582;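 active = pattern-corrected inhibition of lipid staining of at least 50% with the nuclear-stain viability signal not falling by more than 50%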;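 also: 0% = DMSO wells and 100% = triacsin C control wells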
Rev-erbA mod – Rev-erb alpha (human) modulation; Rev-erbα–FITC-DNA binding, fluorescence polarization, 90 min; activity, % at 10 µM; 370,000 tested, 0.79% active; AID 1259318;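 active = activity above about 14%, limit read from the data; passing the limit was not always enough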;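 also: 0% = DMSO wells with 35 nM protein and 100% = DMSO wells with 750 nM protein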
Target sequence (P20393 whole entry, looked up): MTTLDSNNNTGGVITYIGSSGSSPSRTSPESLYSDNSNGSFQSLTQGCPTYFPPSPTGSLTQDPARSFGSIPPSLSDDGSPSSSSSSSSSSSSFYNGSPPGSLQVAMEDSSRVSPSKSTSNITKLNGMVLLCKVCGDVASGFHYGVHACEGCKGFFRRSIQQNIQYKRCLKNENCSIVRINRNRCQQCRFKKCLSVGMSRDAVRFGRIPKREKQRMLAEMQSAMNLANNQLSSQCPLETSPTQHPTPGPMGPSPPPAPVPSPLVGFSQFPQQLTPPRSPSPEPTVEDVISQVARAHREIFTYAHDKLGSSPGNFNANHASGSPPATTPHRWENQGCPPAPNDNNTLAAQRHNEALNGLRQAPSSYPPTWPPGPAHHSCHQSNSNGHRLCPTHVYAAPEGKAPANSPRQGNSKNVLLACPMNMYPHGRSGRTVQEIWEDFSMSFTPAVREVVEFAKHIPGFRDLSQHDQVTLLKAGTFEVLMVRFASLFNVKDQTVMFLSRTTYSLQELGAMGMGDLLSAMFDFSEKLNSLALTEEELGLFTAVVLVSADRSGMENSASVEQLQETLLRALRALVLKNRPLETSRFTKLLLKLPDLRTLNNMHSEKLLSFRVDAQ
MIN6 prolif-1 – induces beta-cell replication in MIN6 cells. MIN6 cells proliferation, ATPlite luminescence, 48 h; cells starved in 0.2% serum; 100% = growth in 10% serum. proliferation, % at 10 µM. 330,000 tested, 0.29% active. AID 2380;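 active = compounds whose signal lies at least 3.5 SD above the mean of all wells on their plate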;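 also: 0% = DMSO-treated cells in low-serum medium and 100% = 10% serum control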
MIN6 prolif-2 – confirmation of inducers of beta-cell replication in MIN6 cells. shares compounds with MIN6 prolif-1. MIN6 beta-cell proliferation, ATPlite luminescence, 48 h; cells kept in 0.2% serum; scaled between 0.2% and 10% serum. proliferation increase, % at 50 µM. 920 tested, under 10 active;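 active = proliferation increase above 40% at any of the four tested concentrations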
The depositor's hits bear a star; ? = inconclusive; / = not tested or not shown.

SMILES | hiPSC survival | PG9 Ab binder | T cruzi inh | TAG inh | Rev-erbA mod | MIN6 prolif-1 | MIN6 prolif-2
O=[N+]([O-])c1ccccc1S(=O)(=O)NC1CCCCCCC1 | 0 | -1 | 7 | -26 | 1 | -1 | /
COc1cc(N(C(=O)Cc2cccs2)C(C(=O)NC2CCCCC2)c2ccc(C)cc2)ccc1-n1cnnn1 (stereo unspecified) | -1 | -2 | 10 | / | -3 | -2 | /
O=C(O)CCc1ccc(-c2ccc(Cl)cc2)n1CC(=O)O | 0 | -2 | -15 | / | -2 | 5.8* | 0
COc1ccc(-c2csc3ncnc(N4CCN(S(=O)(=O)c5cccc(C(F)(F)F)c5)CC4)c23)cc1 | 2 | -1 | 52 | -3 | 2 | -6 | /
C[C@H]1CN(S(=O)C(C)(C)C)[C@H](CCO)/C1=C\c1ccccc1 (stereo partly specified) | 4 | 0 | / | -17 | -1 | / | /
CC1=C(c2ccccc2)C(=S)NC(C)(C)C1 | 1 | -2 | -18 | -9 | -9 | 5.6* | -2
CCC(=O)N1N=C(c2cccs2)CC1c1ccc(C)cc1 (stereo unspecified) | 1 | 0 | 19 | / | -5 | 7.8* | -6
CC(C)C1C(=O)N(Cc2cn(CCC3OCCO3)nn2)CCS(=O)(=O)N1Cc1ccc(-c2ccc(Cl)cc2)cc1 (stereo unspecified) | 1 | 0 | / | -12 | 7 | / | /
N/N=C/C(=N\Nc1ccc(Cl)cc1)C(=O)c1ccncc1 | 0 | -2 | 19 | 7 | -5 | 9.8* | 0
O=C(Cn1cc2c(n1)CCCCC2)NCc1ccccn1 | 0 | -1 | 0 | 7 | 4 | 12* | -3
CCOC(=O)c1cc[nH]c1CC(=O)NC | 0 | -1 | -5 | / | -2 | 8.5* | -2
CCOc1ncccc1C(=O)OC(C)C(=O)Nc1ccc(N2CCOCC2)cc1 (stereo unspecified) | -2 | -1 | / | 31 | 3 | 10* | 4
CCOc1ccccc1NC(=O)N1CCC(NC(=O)c2ccccc2C)CC1 | 0 | 1 | -17 | -7 | 3 | 7.8* | 2
CCOC(=O)c1c(C)[nH]c(C)c1C(=O)COC(=O)c1cccc(S(=O)(=O)NC)c1 | -1 | -1 | 12 | -27 | -7 | 11* | 0
CCOc1ccccc1N(CC(=O)NCCc1ccc(OC)c(OC)c1)S(=O)(=O)c1ccccc1 | 0 | -3 | 10 | / | -3 | 7.1* | -1
O=C1CCCCCCC1Sc1ccccc1[N+](=O)[O-] (stereo unspecified) | 1 | -1 | -2 | 0 | 4 | 6.2* | -4
CCN(CC)S(=O)(=O)c1cccc(-c2nnc(SCC(=O)c3cc(C)n(C)c3C)o2)c1 | -1 | 1 | 20 | -4 | -2 | 12* | 1
CC(C)[C@H](NC(=O)c1ccccc1Cl)C(=O)OCC(=O)NC(=O)NCc1ccco1 | 0 | -1 | / | 9 | 0 | -2 | /
Cc1ccccc1CNC(=O)c1ccccc1N | -1 | 0 | -13 | / | -2 | 8.4* | -2
Cn1c(=O)c2cn(-c3ccccc3)cc2n(C)c1=O | -4 | 0 | -13 | 1 | 2 | 5.4* | 1
C[C@@H]1C[C@@H]2OC(=O)[C@]3(C)[C@H]2[C@@H](OC3(C)O)[C@]2(C)C(=O)CC[C@H]12 (stereo partly specified) | / | / | -1 | / | / | 11* | 0
CCCn1cnc2scc(-c3ccc(C)cc3)c2c1=O | 0 | 0 | -10 | -1 | -4 | 14* | -2
CCC(=C(c1ccc(OC)cc1)c1ccc(OC)cc1)c1cn(CC(O)CN(CCO)CCO)c2ccccc12 (stereo unspecified) | 1 | 0 | / | 16 | -6 | -6 | /
O=C(COc1ncnc2c(Cl)cc(Cl)cc12)N1CCCCC1 | -3 | 1 | 11 | / | -1 | 0 | /
COC(=O)c1cc(C(=O)N2CCN(c3cccc(C)c3C)CC2)cc([N+](=O)[O-])c1 | 1 | 0 | -28 | 8 | 1 | 0 | /
SMILES | hiPSC survival | PG9 Ab binder | T cruzi inh | TAG inh | Rev-erbA mod | MIN6 prolif-1 | MIN6 prolif-2
Cc1cc(C)n2nc(SCC(=O)N/N=C/c3cccc(Br)c3)nc2n1 | -2 | -2 | -14 | / | 4 | -2 | /
N#Cc1c2c(c(NCc3ccco3)n3c1nc1ccccc13)CCC2 | -1 | 3 | / | 4 | 7 | 0 | /
CCOC(=O)c1c(C)[nH]c(C)c1C(=O)COC(=O)/C=C/c1ccccc1[N+](=O)[O-] | 0 | -1 | / | -30 | 3 | 9.1* | -5
CC(=O)Nc1ccc(CN2CCCCCC2)cc1 | 0 | 0 | 0 | -3 | 1 | 5.5* | 2
CCN(CC)S(=O)(=O)c1ccc(SCC(=O)c2c(N)n(C3CC3)c(=O)[nH]c2=O)nc1 | -1 | -2 | / | 1 | 4 | / | /
COc1cccc(Cn2c(=O)c3[nH]cnc3n(-c3ccccc3C)c2=O)c1 | 4 | -3 | 4 | -14 | 1 | 14* | 2
CCc1nc2ccccc2c(C(=O)Nc2cc(C)ccc2C)c1C | 0 | -1 | -2 | / | 0 | 5.8* | -2
O=C(NCC1CCCO1)c1ccccc1OCc1ccc(Cl)cc1 (stereo unspecified) | 1 | 2 | 3 | -14 | 3 | 15* | -4
CCOC(=O)C1=CN(Cc2cccc(F)c2)S(=O)(=O)NC1c1ccc2ccccc2c1 (stereo unspecified) | 4 | 1 | / | -3 | -3 | / | /
O=C(Cc1cccs1)N1CCN(S(=O)(=O)c2ccccc2)CC1 | 0 | 1 | 3 | / | 0 | 7.2* | -2
CN(C)c1cccc(C(=O)OCC(=O)N(C)c2ccccc2)c1 | 1 | -2 | -7 | / | -1 | 0 | /
O=C(CN1CCCC1)Nc1c(C(=O)C2CC2)oc2ccccc12 | 0 | -2 | -3 | -5 | -5 | 7.1* | -4
O=C(Nc1cccc(S(=O)(=O)N2CCOCC2)c1)c1cn(-c2ccccc2)nc1-c1ccccc1 | -1 | -2 | 9 | / | 0 | -3 | /
Cc1c(NC(=O)C(C)N2C(=O)C3C4C=CC(C4)C3C2=O)c(=O)n(-c2ccccc2)n1C (stereo unspecified) | 0 | -1 | 4 | 2 | 2 | -1 | /
COC(=O)c1ccc2nc(-c3ccc(F)cc3)c(Cc3ccccc3)n2c1 | 4 | 0 | / | / | 2 | / | /
COc1ccc(-c2nnc(NC(=O)c3ccccc3[N+](=O)[O-])s2)c(OC)c1 | -2 | -1 | 11 | -13 | -4 | -4 | /
CC(C)(C)C1CCC(=NNC(=O)C(=O)NCc2ccco2)CC1 (stereo unspecified) | 0 | 1 | 3 | 9 | -4 | 2 | /
O=C(CN1C(=O)S/C(=C/c2cccs2)C1=O)N1CCCC1 | 0 | 1 | / | 10 | -3 | 10* | 3
CCCn1cc(CN2CCCC(C(=O)c3cccc(OC(C)C)c3)C2)c(C)n1 (stereo unspecified) | 0 | -1 | ? | -12 | -2 | -2 | /
Clc1ccc(-c2cnc3ccccc3n2)cc1 | -3 | 0 | -19 | / | 3 | 5.4* | -1
CNC(=O)CN(c1ccc(C23CC4CC(CC(C4)C2)C3)cc1)S(C)(=O)=O | -1 | -3 | 29 | 21 | 4 | -1 | /
NC(=O)c1cc([N+](=O)[O-])c(Cl)cc1NCc1cccnc1 | 1 | 4 | / | 21 | 0 | 12* | 6

High-throughput results as filed in PubChem BioAssay.
